Screening data deposited in PubChem by several laboratories.
Hits are enriched below; roughly 7.1% of the tested compounds scored in any of these assays.
HUVEC prolif 384: inhibitors of human endothelial cell proliferation | HUVEC proliferation, CellTiter-Glo luminescence, 72 h; stronger effect = lower value | viability, % at 10 µM (by protocol) | hit rate 1.1% among 86,000;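 active = viability at or below 30%; inactive = viability above 30%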
H69AR growth 86K: growth inhibitors of human H69AR lung tumor cells; H69AR lung tumor viability, ATP luminescence, 72 h; stronger effect = lower value; viability, % at 10 µM; hit rate 6% among 85,000; AID 598;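 active = viability at or below 40%; inactive = viability above 40%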;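 also: multidrug resistant small cell line overexpressing MRP-1 efflux transporter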
Cav3 T inh: inhibitors of human Cav3.2 T-type calcium channel; B-score at 10 µM; hit rate 4% among 100,000; AID 449739; Cav3.2-expressing cells, Fluo-4 calcium fluorescence FDSS; stronger effect = lower value; O95180;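 active = single-dose well whose peak fluorescence ratio is a statistical outlier from its plate by either plate-standardised score or position-corrected B-score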
bCat KO growth: beta-catenin-lacking colon tumor cell growth suppression; AID 818; HCT116 beta-catenin knockout viability, CellTiter-Glo, 60 h; stronger effect = lower value; viability, % at 10 µM; hit rate 1.5% among 140,000;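 active = viability at or under a set limit, the compound median less 4 SD, cut at about 6% in these data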
Fibroblast inh: blocks proliferation of human lung fibroblasts. LL 47 human lung fibroblast viability, ATP luminescence; stronger effect = lower value. AID 719. hit rate 1.1% among 85,000. viability, % at 10 µM;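 active = viability at or below 50% in the single dose screen; inactive = viability above 50%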;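 also: compound exposure lasted 72 h before the ATP readout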
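Material: human LL 47 lung fibroblast cells; quantity: 1,150 cells/well; medium: IMEM plus 15% FBS; doses: 0.1% DMSO in all compound wells; timing: overnight attachment after seeding, then 72 h compound exposure at 37 °C; detection: CellTiter-Glo luminescence; measure: % viability of median cell-only signal; controls: cell-only wells, no compound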
PTEN del growth: suppresses growth of cells with PTEN deletion. HCT116 PTEN-null viability, CellTiter-Glo, 60 h; stronger effect = lower value. viability, % at 10 µM. hit rate 1.2% among 140,000;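 active = viability at or below a set limit, 4 SD under the median of all tested compounds, cut at about 3.7% in these data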;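 also: PTEN knockout HCT116 line with beta catenin targeted HCT116 as companion control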
Numbers stand for hits; - = inactive; . = not tested or not shown.

SMILES | HUVEC prolif 384 | H69AR growth 86K | Cav3 T inh | bCat KO growth | Fibroblast inh | PTEN del growth
Cc1nnc(SCC(=O)Nc2ccc(N3CCOCC3)cc2)o1 | - | - | . | - | - | -
CNC(=O)C1CC(=O)N(Cc2ccc(OC)c(OC)c2)C(=Nc2ccc(OC)cc2)S1 (stereo not drawn) | - | - | - | - | - | -
COc1ccc(OC)c(NC(=O)CSc2nc3ccccc3c3nc4ccccc4n23)c1 | . | . | . | - | . | -
CCCC(=O)OCCNc1cc(Sc2nc3ccccc3[nH]2)c2nonc2c1[N+](=O)[O-] | . | . | . | 3.6 | . | 3.6
N#CCCn1c(SCC(=O)Nc2ccc(N3CCOCC3)cc2)nc2ccccc21 | . | . | . | - | . | -
O=c1[nH]cnc2nn(-c3ccccc3)nc12 | - | - | -3.7 | - | - | -
COc1ccc(Nc2cc(C(=O)NCc3ccco3)c3ccccc3n2)c(OC)c1 | . | . | . | - | . | -
Cc1ccc(CN(CC(=O)N/N=C/c2ccccc2[N+](=O)[O-])S(=O)(=O)c2ccc(C)cc2)cc1 | . | . | -3.98 | - | . | -
CC(=O)Nc1cccc(C(=O)/C=C/c2ccco2)c1 | . | . | - | - | . | -
CCOC(=O)C1=NN(C(=O)c2ccc(C)cc2)C(O)(c2ccc(Cl)cc2)C1 (stereo not drawn) | . | . | -6.26 | - | . | -
COC(=O)Cn1c2ccc(OC)cc2c2nc3ccccc3nc21 | - | - | - | - | - | -
Cc1cccc(-n2ccnc2SCC(=O)N2CCCc3ccccc32)c1C | . | . | . | - | . | -
CC(=O)c1ccccc1Oc1nc(CN2CCOCC2)nc2scc(-c3cccs3)c12 | - | 29.5 | - | - | . | -
Cc1nc2ccccn2c1C(=O)NN=C1C2CC3CC(C2)CC1C3 | . | . | . | - | . | -
Clc1ccc(C(c2nnnn2CCc2ccccc2)N2CCSCC2)cc1 (stereo not drawn) | - | - | -6.85 | - | - | -
O=C(NCc1ccc2c(c1)OCO2)C1CCC(CNS(=O)(=O)c2ccccc2)CC1 (stereo not drawn) | - | - | -3.8 | - | - | -
O=C(N/N=C/c1ccccc1Br)c1ccc(CSc2cccc3cccnc23)cc1 | - | - | -5.2 | - | - | -
N#Cc1ccsc1NC(=O)CSc1ncnc2ccccc12 | - | 37.6 | - | - | - | -
Cc1cc(Cl)ccc1NC(=O)NC1CCN(S(=O)(=O)c2ccc(F)cc2)CC1 | - | 39.3 | - | - | - | -
CCCCCCNC(=O)n1cc(F)c(=O)[nH]c1=O | . | . | - | . | . | .
O=C(/C=C/c1ccccc1)c1ccc2c(c1)OCCCCO2 | . | . | - | 3.5 | . | -
Cc1cccc(-c2cc3c(nn2)-c2ccccc2C3=O)c1 | - | 19 | - | - | - | -
Cc1c(Cc2c(Cl)cccc2Cl)c(=O)ccn1C(C)c1ccccc1 (stereo not drawn) | . | . | - | - | . | -
COc1cccc(C(c2nnnn2Cc2ccco2)N2CCN(c3cccc(C)c3C)CC2)c1OC (stereo not drawn) | - | - | -6.93 | - | - | -
O=C(CCCCC(=O)NC1CCCC1)NC1CCCC1 | . | . | . | - | . | -
SMILES | HUVEC prolif 384 | H69AR growth 86K | Cav3 T inh | bCat KO growth | Fibroblast inh | PTEN del growth
COc1ccc(C2c3c(ncn(Cc4ccco4)c3=N)Oc3ccc4ccccc4c32)cc1 (stereo not drawn) | . | . | . | 2.2 | . | 1.6
S=C(Nc1cccc(Cl)c1)NC1CCCCC1 | . | . | -4.1 | - | . | -
CCN(CC)CCn1c(NCc2nc3ccccc3n2Cc2ccccc2)nc2ccccc21 | - | - | -4.24 | - | - | -
COc1ccc(-c2n[nH]c(C)c2-c2cnn(-c3ccccc3)c2)c(O)c1 | - | - | - | - | - | -
COC(=O)c1sccc1NC(=S)N1CC(C)CC(C)C1 (stereo not drawn) | - | - | - | - | - | -
O=C1COc2ccc(C(=O)/C=C/c3ccccc3)cc2N1 | . | . | . | - | . | -
CC(=O)n1cc([C@H]2C=C(C(=O)N3CCOCC3)O[C@@H](OCCCCO)C2)c2ccccc21 | . | . | - | . | . | .
CCCCn1c(N)c(N(CCOC)C(=O)CCc2ccc(OC)cc2)c(=O)[nH]c1=O | . | . | . | - | . | -
COCCOc1cc(Nc2nnc(C(F)(F)F)s2)c(Cl)cc1Cl | - | 13 | - | - | - | -
N#C/C(=C\c1cn(Cc2cccc(F)c2)c2ccccc12)C(=O)NCc1ccco1 | . | . | . | - | . | -
CCOC(=O)CSC1=C(C#N)C(c2ccc(Cl)cc2)CC(=O)N1 (stereo not drawn) | - | - | - | - | - | -
CCc1ccc(/C=N/NC(=O)c2cc(C3CC3)nc3ccc(Br)cc23)s1 | . | . | -5.2 | - | . | -
CC1CC(N(C(=O)c2ccc(Cl)cc2)c2ccccc2)c2ccccc2N1C(=O)c1ccco1 (stereo not drawn) | - | - | -5.7 | - | - | -
CCOC(=O)c1c(NC(=O)Cc2cccs2)sc(C(=O)NC2CCCCC2)c1C | . | . | - | - | . | -
Cc1cc(C)cc(N(CC(=O)Nc2cccc(C)n2)S(=O)(=O)c2c(C)noc2C)c1 | - | - | - | - | - | -
CCOc1ccc(S(=O)(=O)N2CCN(c3ccccc3F)CC2)c2cccnc12 | - | - | . | - | - | -
CC1CCN(Cc2c(O)ccc3c(=O)c(-c4nc5ccccc5s4)c(N)oc23)CC1 | . | . | . | - | . | -
O=C1c2[nH]nc(-c3ccccc3O)c2C(c2ccc(F)cc2)N1CC1CCCO1 (stereo not drawn) | - | - | - | - | - | -
CCOC(=O)CSc1nc2ccccc2c(=O)n1CC | - | - | - | - | - | -
CC(NC(=O)c1ccccc1)C(c1cccs1)N1CCOCC1 (stereo not drawn) | - | - | - | - | - | -
CC(C)c1ccc(/C=N/NC(=O)c2nnn(-c3nonc3N)c2CSC2=NCCS2)cc1 | . | . | . | - | . | -
CCOc1ccc(-c2n[nH]c(C)c2-c2ccccc2OC)c(O)c1 | - | 6.7 | - | - | - | -
CN(c1cccc(NC(=O)CN(c2cccc(Cl)c2)S(=O)(=O)c2ccc(Cl)cc2)c1)S(C)(=O)=O | . | . | . | - | . | -
Cc1[nH]nc(N=CC2=C(O)CC(C)(C)CC2=O)c1-c1ccc(Cl)cc1 | - | 31 | - | - | - | -
Cc1ccc(SC/C(O)=C(\C#N)c2nc3ccccc3s2)cc1 | - | - | -4.4 | - | - | -
CCCCn1c(SCC(=O)N2CCCc3ccccc32)nc2c1c(=O)n(C)c(=O)n2C | - | - | - | - | - | -
CCn1ncc(C2=NOC(C(=O)NCc3ccc(OC)cc3)C2)c1C (stereo not drawn) | - | 21 | - | - | - | -
Clc1ccc(-c2nc3cnccn3c2Nc2ccc3c(c2)OCO3)cc1 | - | 25 | - | - | - | -
Cc1ccc(NC2=C/C(=N/S(=O)(=O)c3cccs3)c3ccccc3C2=O)cc1 | . | . | . | 1.2 | . | 0.5
CCCCOc1ccc(C(=O)OC2CC(C)N(C)CC2C)cc1 (stereo not drawn) | 15 | - | - | - | - | -
